Reference: ChEMBL document CHEMBL1146523, “Antimalarial dihydroisocoumarins produced by Geotrichum sp., an endophytic fungus of Crassocephalum crepidioides” (J Nat Prod, 2003)
Converted amounts (≈) assume the structure as drawn. The source made the active and inactive calls. The calls are words filed in the database; no cut-off is given here.

Tests used:
Plasmodium falciparum = assay: Antimalarial activity against multidrug-resistant Plasmodium falciparum K1; assay type: functional, organism-based
Procedure, shortened: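 Multidrug-resistant P. falciparum K1 kept in continuous culture (Trager–Jensen). In vitro activity measured by the microculture radioisotope technique (Desjardins). IC50 read-out, with chloroquine diphosphate as the standard.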

[1] = test system: Mycobacterium tuberculosis; assay: Antimycobacterial activity against Mycobacterium tuberculosis H37Ra by microplate alamar blue assay; assay type: functional
Procedure, shortened: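 Growth inhibition of M. tuberculosis H37Ra in the Microplate Alamar Blue Assay. MIC read-out, with isoniazid and kanamycin sulfate as standard drugs.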

Candida albicans = assay: Antifungal activity against Candida albicans; assay type: functional, organism-based
Procedure, shortened: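 Candida albicans growth inhibition measured by a colorimetric method. IC50 read-out, with amphotericin B as the standard drug.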

Row | SMILES | MIC [1] [µg/mL] | IC50 (Plasmodium falciparum) [µg/mL] | IC50 (Candida albicans) [µg/mL] | other results
1 | C/C=C/CC[C@@H]1Cc2cc(O)c(C/C=C/C)c(O)c2C(=O)O1 | 50 (≈ 165 µM) | – | – | Activity (Plasmodium falciparum): inactive; Activity (Candida albicans): inactive
2 | CCCCC[C@@H]1Cc2cc(O)c(CCCC)c(O)c2C(=O)O1 | – | 2.6 (≈ 8.49 µM) | 33 (≈ 108 µM) | Activity [1]: inactive
3 | C[C@@H]1[C@H](O)[C@@H](C)/C=C/C=C/C=C/C=C/C=C/C=C/C=C/[C@H](O[C@@H]2O[C@H](C)[C@@H](O)[C@H](N)[C@@H]2O)C[C@@H]2O[C@](O)(C[C@@H](O)C[C@@H](O)[C@H](O)CC[C@@H](O)C[C@@H](O)CC(=O)O[C@H]1C)C[C@H](O)[C@H]2C(=O)O [AMPHOTERICIN B] | – | – | 0.01 (≈ 0.0108 µM) | –
4 | NNC(=O)c1ccncc1 [ISONIAZID] | 0.05 (≈ 0.365 µM) | – | – | –
5 | NC[C@H]1O[C@H](O[C@H]2[C@H](O)[C@@H](O[C@H]3O[C@H](CO)[C@@H](O)[C@H](N)[C@H]3O)[C@H](N)C[C@@H]2N)[C@H](O)[C@@H](O)[C@@H]1O.O=S(=O)(O)O [KANAMYCIN SULFATE] | 2.5 | – | – | –
6 | C/C=C/CC[C@@H]1Cc2cc(O)c(CCCC)c(O)c2C(=O)O1 | 25 (≈ 82.1 µM) | 4.7 (≈ 15.4 µM) | 19 (≈ 62.4 µM) | –
